Key:
[1] = biological target: T1, Phosphatidylinositol 4,5-bisphosphate 3-kinase catalytic subunit alpha isoform (Homo sapiens, UniProt P42336); assay: Inhibition of PI3Kalpha in human MCF7 cells assessed as reduction in AKT phosphorylation after 4 hrs by ADP-Glo assay; assay type: cell-based
Outline: (§1)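 MCF-7 cells were incubated with compound for 4 h. Phosphorylation of Akt at S473 and of p70s6k at T389 was read by […], and IC50 was derived.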

[2] = biological target: T1, Phosphatidylinositol 4,5-bisphosphate 3-kinase catalytic subunit alpha isoform; assay: Inhibition of PI3Kalpha in human MCF7 cells assessed as reduction in AKT phosphorylation at 1 uM after 2 hrs by ELISA relative to control; assay type: cell-based
[3] = biological target: T2, Serine/threonine-protein kinase mTOR (Homo sapiens, UniProt P42345); assay: Inhibition of mTOR in human MCF7 cells assessed as reduction in P70S6K phosphorylation after 4 hrs by […] assay; assay type: cell-based; outline: as §1
[4] = Clearance in mouse at 1 mg/kg, iv; assay type: ADME, organism-based; details: in vivo
Outline: (§2)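 Mice were dosed intravenously at 1 mg/kg. The vehicle was either 10% DMSO/65% PEG400/25% H2O or 10% DMSO/80% PEG400/10% H2O, depending on the compound.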

[5] = biological target: T1, Phosphatidylinositol 4,5-bisphosphate 3-kinase catalytic subunit alpha isoform; assay: Inhibition of PI3Kalpha (unknown origin) using PIP2 as substrate measured after 30 mins by HTRF assay
[6] = Volume of distribution at steady state in mouse at 1 mg/kg, iv; assay type: ADME, organism-based; details: in vivo, read-out: Vdss; outline: as §2
[7] = Tmax in mouse at 3 mg/kg, po; assay type: ADME, organism-based; details: in vivo
Outline: (§3)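 Single oral dose of 3 mg/kg to mice, given in 10% DMSO/65% PEG400/25% H2O or in 10% DMSO/80% PEG400/10% H2O depending on the compound. Plasma exposure was measured.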

[8] = AUC (0 to last) in mouse at 1 mg/kg, iv; assay type: ADME, organism-based; design: dose 1 mg/kg, time 0 - last, route intravenous; details: in vivo; outline: as §2
[9] = Cmax in mouse at 3 mg/kg, po; assay type: ADME, organism-based; design: dose 3 mg/kg, route oral; details: in vivo; outline: as §3
[10] = Oral bioavailability in mouse at 3 mg/kg; assay type: ADME, organism-based; details: in vivo; outline: as §3
[11] = Protein binding in mouse plasma; assay type: ADME, cell-free
[12] = Half life in mouse at 1 mg/kg, iv; assay type: ADME, organism-based; details: in vivo; outline: as §2
[13] = AUC (0 to last) in mouse at 3 mg/kg, po; assay type: ADME, organism-based; design: dose 3 mg/kg, time 0 - last, route oral; details: in vivo; outline: as §3
[14] = Protein binding in rat plasma; assay type: ADME, cell-free
[15] = biological target: T2, Serine/threonine-protein kinase mTOR; assay: Inhibition of mTOR (unknown origin) using ULight-4E-BP1(Thr37/46) peptide as substrate measured after 2 hrs by HTRF assay
[16] = Protein binding in human plasma; assay type: ADME, cell-free
PI3K p110 beta/p85 alpha = PI3K p110 beta/p85 alpha (Homo sapiens, UniProt P42338); assay: Inhibition of human PI3K p110beta/p85alpha using phosphatidylinositol 4,5-bisphosphate as substrate after 30 mins by HTRF assay; assay type: protein-complex assay
[17] = biological target: PI3-kinase p110-delta/p85-alpha (Homo sapiens, UniProt O00329); assay: Inhibition of human PI3K p110delta/p85alpha using phosphatidylinositol 4,5-bisphosphate as substrate after 30 mins by HTRF assay; assay type: protein-complex assay
Mus musculus = assay: Toxicity in Balb/c mouse xenografted with human PC3M cells assessed as body weight loss at 1 to 10 mg/kg, po administered once daily for 21 days measured daily during compound dosing; assay type: organism-based; details: in vivo, 504 h
Outline: (§4)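 Nude mice bearing PC-3M tumors received 1, 3 or 10 mg/kg by oral gavage once daily for 21 days, with 10 mice per group.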

PC-3M = assay: Antitumor activity against human PC3M cells xenografted in Balb/c mouse assessed as tumor growth inhibition administered orally once daily for 21 days measured twice a week during compound dosing; assay type: functional, cell-based; outline: as §4
[18] = biological target: Phosphatidylinositol 4,5-bisphosphate 3-kinase catalytic subunit gamma isoform (Homo sapiens, UniProt P48736); assay: Inhibition of human PI3K p120gamma using phosphatidylinositol 4,5-bisphosphate as substrate after 30 mins by HTRF assay
Phosphatidylinositol 4,5-bisphosphate 3-kinase catalytic subunit gamma isoform, sequence (P48736 whole entry, canonical isoform): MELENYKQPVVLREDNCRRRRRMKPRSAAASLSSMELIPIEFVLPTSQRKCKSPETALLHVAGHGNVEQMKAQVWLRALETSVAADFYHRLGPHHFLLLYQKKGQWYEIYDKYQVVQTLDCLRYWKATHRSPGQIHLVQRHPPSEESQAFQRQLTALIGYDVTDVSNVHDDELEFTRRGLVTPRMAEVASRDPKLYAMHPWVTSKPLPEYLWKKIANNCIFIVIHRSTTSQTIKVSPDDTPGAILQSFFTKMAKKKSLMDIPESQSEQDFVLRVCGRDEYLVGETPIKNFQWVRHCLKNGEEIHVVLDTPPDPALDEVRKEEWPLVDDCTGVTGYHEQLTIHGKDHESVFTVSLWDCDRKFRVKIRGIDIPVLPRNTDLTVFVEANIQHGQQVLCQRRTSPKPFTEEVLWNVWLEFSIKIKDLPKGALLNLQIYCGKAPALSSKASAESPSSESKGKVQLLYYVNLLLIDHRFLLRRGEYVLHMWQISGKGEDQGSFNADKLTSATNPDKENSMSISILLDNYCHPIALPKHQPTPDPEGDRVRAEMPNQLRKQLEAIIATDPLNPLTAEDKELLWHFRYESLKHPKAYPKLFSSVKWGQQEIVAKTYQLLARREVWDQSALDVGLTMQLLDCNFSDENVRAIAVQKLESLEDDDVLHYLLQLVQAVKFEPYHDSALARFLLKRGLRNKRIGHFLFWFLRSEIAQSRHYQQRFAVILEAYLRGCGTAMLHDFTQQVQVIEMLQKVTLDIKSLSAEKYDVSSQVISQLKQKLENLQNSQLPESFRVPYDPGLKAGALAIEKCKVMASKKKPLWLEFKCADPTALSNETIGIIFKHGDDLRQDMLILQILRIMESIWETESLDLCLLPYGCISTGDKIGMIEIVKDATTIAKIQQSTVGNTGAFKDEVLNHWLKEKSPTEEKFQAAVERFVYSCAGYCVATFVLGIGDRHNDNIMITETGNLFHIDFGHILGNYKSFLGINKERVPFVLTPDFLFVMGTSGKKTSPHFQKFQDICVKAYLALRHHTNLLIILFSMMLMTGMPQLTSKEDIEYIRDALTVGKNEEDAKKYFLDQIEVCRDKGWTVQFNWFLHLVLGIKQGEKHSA

T1 sequence (P42336 whole entry, canonical isoform): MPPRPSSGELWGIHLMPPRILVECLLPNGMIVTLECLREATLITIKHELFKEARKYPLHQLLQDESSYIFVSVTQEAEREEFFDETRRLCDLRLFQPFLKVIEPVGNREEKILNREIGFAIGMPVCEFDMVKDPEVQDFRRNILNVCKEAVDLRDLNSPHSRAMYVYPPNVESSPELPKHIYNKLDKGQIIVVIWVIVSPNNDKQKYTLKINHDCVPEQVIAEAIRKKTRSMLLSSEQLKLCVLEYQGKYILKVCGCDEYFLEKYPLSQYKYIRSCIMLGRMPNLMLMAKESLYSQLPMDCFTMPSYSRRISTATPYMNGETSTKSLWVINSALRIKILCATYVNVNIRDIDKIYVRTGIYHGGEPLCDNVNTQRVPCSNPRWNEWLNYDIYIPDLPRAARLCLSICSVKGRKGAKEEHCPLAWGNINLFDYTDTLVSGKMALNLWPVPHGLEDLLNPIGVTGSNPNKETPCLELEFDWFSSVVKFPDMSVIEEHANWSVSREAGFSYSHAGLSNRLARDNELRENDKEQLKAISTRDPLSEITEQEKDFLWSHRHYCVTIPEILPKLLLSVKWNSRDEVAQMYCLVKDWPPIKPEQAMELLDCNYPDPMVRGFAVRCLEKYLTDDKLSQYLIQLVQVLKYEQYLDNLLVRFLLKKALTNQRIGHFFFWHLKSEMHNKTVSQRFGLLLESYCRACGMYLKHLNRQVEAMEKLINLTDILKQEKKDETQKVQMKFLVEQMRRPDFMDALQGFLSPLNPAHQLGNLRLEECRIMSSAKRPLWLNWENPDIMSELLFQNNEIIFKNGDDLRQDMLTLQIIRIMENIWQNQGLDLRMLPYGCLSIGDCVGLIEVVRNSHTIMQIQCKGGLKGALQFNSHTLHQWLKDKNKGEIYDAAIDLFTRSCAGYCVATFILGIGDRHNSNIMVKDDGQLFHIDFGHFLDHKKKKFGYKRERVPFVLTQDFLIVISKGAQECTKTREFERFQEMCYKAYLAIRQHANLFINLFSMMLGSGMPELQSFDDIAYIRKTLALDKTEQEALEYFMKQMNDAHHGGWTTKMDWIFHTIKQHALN
PI3-kinase p110-delta/p85-alpha, sequence (P27986 whole entry): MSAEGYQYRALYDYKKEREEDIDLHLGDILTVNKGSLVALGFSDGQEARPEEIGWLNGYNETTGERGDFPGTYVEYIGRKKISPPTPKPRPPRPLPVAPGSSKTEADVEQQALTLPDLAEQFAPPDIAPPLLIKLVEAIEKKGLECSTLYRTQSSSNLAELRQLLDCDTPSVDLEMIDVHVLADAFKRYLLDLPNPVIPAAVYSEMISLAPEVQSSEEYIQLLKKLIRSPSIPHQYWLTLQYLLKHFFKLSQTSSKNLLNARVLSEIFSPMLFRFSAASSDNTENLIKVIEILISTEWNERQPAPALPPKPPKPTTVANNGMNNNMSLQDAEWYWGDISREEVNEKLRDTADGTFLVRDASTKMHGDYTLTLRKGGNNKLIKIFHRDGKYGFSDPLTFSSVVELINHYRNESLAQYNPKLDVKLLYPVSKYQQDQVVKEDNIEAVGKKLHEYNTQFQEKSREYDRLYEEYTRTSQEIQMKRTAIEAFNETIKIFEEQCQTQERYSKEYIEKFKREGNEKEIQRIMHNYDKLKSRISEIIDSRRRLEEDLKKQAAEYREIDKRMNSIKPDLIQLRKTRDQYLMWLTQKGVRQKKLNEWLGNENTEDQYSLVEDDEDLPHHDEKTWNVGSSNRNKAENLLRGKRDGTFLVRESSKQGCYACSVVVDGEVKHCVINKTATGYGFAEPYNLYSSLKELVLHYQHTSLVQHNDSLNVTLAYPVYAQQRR
PI3-kinase p110-delta/p85-alpha, sequence (O00329 whole entry): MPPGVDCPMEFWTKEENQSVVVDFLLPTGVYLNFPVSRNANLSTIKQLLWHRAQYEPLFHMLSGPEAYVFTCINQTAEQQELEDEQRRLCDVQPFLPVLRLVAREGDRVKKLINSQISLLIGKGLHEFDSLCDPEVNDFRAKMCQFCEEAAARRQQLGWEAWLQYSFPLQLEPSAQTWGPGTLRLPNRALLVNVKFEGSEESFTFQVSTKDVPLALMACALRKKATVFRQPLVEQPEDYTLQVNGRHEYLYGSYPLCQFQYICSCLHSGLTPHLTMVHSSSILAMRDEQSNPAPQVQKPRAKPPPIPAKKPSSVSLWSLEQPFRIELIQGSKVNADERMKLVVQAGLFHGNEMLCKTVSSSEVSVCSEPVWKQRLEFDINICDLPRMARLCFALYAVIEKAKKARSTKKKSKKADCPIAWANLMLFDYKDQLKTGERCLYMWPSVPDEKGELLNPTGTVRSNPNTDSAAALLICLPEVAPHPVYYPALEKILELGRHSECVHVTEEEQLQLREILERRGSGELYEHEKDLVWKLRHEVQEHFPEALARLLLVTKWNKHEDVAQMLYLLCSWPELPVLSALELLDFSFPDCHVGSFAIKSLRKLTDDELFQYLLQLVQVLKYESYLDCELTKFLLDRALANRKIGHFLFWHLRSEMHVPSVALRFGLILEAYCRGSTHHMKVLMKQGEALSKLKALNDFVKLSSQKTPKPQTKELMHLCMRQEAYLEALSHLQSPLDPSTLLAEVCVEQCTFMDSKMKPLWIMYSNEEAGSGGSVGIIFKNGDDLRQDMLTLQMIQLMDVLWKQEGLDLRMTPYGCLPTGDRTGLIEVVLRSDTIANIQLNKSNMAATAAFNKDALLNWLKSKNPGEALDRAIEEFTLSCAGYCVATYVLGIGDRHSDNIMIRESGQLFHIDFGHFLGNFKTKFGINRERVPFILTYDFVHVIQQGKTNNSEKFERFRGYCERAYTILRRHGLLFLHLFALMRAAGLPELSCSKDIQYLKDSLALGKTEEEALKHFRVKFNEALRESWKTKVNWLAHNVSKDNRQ
PI3K p110 beta/p85 alpha, sequence (P27986 whole entry): as the sequence (P27986 whole entry) above
PI3K p110 beta/p85 alpha, sequence (P42338 whole entry): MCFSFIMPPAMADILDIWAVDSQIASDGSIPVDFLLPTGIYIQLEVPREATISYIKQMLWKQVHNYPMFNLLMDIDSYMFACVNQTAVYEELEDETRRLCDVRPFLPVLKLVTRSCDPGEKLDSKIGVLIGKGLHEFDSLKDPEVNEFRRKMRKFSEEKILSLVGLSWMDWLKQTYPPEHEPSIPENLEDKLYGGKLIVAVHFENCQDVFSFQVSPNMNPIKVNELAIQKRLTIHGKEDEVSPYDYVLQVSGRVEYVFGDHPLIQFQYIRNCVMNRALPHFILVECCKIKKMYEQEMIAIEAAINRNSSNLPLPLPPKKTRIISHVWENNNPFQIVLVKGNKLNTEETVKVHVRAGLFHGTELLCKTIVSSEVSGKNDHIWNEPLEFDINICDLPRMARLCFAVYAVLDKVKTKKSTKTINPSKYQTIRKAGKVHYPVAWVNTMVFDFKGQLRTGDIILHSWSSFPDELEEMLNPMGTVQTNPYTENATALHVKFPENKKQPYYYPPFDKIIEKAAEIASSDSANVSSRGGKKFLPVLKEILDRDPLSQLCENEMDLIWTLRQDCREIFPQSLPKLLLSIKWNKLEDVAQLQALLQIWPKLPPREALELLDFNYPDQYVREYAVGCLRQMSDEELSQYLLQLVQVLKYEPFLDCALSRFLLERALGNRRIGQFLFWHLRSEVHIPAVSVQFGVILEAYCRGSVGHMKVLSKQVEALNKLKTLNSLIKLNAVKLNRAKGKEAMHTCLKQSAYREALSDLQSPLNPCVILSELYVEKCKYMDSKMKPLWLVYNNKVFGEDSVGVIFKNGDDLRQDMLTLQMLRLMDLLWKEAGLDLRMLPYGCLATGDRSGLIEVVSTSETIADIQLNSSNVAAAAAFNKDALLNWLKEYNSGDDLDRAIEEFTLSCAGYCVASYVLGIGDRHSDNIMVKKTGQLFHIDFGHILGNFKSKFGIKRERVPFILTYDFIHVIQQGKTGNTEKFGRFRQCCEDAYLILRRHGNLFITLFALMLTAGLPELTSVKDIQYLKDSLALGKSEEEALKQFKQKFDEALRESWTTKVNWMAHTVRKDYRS

SMILES | IC50 [1] [nM] | inhibition [2] [%] | IC50 [3] [nM] | other results
COc1ncc(-c2ccc3nccc(=O)n3c2)cc1NS(=O)(=O)c1cccc(F)c1 | 67 | 96 | 64 | –
O=c1ccnc2ccc(-c3cnc(Cl)c(NS(=O)(=O)c4ccc(F)cc4F)c3)cn12 | 32.8 | 92 | > 400 | –
COc1ncc(-c2ccc3nccc(=O)n3c2)cc1NS(=O)(=O)c1cc(F)ccc1F | 45 | 96 | 108 | –
COc1ncc(-c2ccc3nccc(=O)n3c2)cc1NS(=O)(=O)c1ccccc1C | 23.9 | 94 | 153 | –
COc1ncc(-c2ccc3nccc(=O)n3c2)cc1NS(=O)(=O)C1CC1 | – | 76 | – | –
CCOc1ncc(-c2ccc3nccc(=O)n3c2)cc1NS(=O)(=O)c1ccccc1F | – | 60 | – | –
COc1ncc(-c2ccc3nncc(N4CCOCC4)c3c2)cc1NS(=O)(=O)c1ccc(F)cc1F | – | 75 | – | –
COc1ncc(-c2ccc3nccc(=O)n3c2)cc1NS(=O)(=O)c1ccccc1 | 98.8 | 95 | 198 | –
COc1ncc(-c2ccc3nccc(=O)n3c2)cc1NS(=O)(=O)c1ccc(Cl)cc1 | 48.8 | 96 | 223 | –
CCc1ncc(-c2ccc3nccc(=O)n3c2)cc1NS(=O)(=O)c1ccc(F)cc1F | – | 86 | – | –
O=c1ccnc2ccc(-c3cnc(Cl)c(NS(=O)(=O)c4ccccc4F)c3)cn12 | 34.4 | 91 | > 400 | –
COc1ncc(-c2ccc3ncc(C)c(=O)n3c2)cc1NS(=O)(=O)c1ccc(F)cc1F | 27.9 | 90 | 119 | –
CCS(=O)(=O)Nc1cc(-c2ccc3nccc(=O)n3c2)cnc1OC | – | 53 | – | –
COc1ncc(-c2ccc3nccc(=O)n3c2)cc1NS(=O)(=O)c1ccc(C(F)(F)F)cc1 | 48.7 | 94 | 163 | –
Cc1ncc(-c2ccc3nccc(=O)n3c2)cc1NS(=O)(=O)c1ccc(F)cc1 | – | 85 | – | –
CCc1ncc(-c2ccc3nccc(=O)n3c2)cc1NS(=O)(=O)c1ccccc1F | – | 81 | – | –

SMILES | IC50 [1] [nM] | inhibition [2] [%] | IC50 [3] [nM] | other results
COc1ncc(-c2ccc3nccc(=O)n3n2)cc1NS(=O)(=O)c1ccc(F)cc1F | – | 63 | – | –
Cc1ncc(-c2ccc3nccc(=O)n3c2)cc1NS(=O)(=O)c1ccccc1F | – | 82 | – | –
COc1ncc(-c2ccc3nccc(=O)n3c2)cc1NS(=O)(=O)c1ccccc1F | 141 | 94 | > 400 | –
COc1ncc(-c2cn3c(=O)ccnc3cn2)cc1NS(=O)(=O)c1ccc(F)cc1F | – | 29 | – | –
COc1ncc(-c2ccc3nccc(=O)n3c2)cc1NS(=O)(=O)c1ccc(F)cc1F | 16 | 98 | 66 | clearance [4]: 5.15 mL/min/kg; IC50 [5]: 3.1 nM; Vd [6]: 0.443 L/kg; Tmax [7]: 0.333 h; AUC(0-t) [8]: 3280 ng·h/mL; Cmax [9]: 4080 ng/mL; bioavailability [10]: 139%; fraction unbound [11]: 0.019; half-life [12]: 1 h; AUC(0-t) [13]: 13800 ng·h/mL; fraction unbound [14]: 0.008; IC50 [15]: 19.2 nM; fraction unbound [16]: 0.005
COc1ncc(-c2ccc3nccc(=O)n3c2)cc1NS(=O)(=O)c1ccc(C#N)cc1 | 57.4 | 94 | 246 | –
COc1ncc(-c2ccc3nccc(=O)n3c2)cc1NS(=O)(=O)CC(F)(F)F | – | 78 | – | –
CCOc1cnc2ccc(-c3cnc(OC)c(NS(=O)(=O)c4ccc(F)cc4F)c3)cn2c1=O | – | 76 | – | –
COc1ncc(-c2cc3c(N4CCNC(=O)C4)ncnc3cn2)cc1NS(=O)(=O)c1ccc(F)cc1F | – | 50 | – | –
COc1ncc(-c2ccc3nccc(=O)n3c2)cc1NS(=O)(=O)c1ccc(F)cc1 | 80.7 | 95 | 106 | –
COc1ccc(S(=O)(=O)Nc2cc(-c3ccc4nccc(=O)n4c3)cnc2OC)cc1 | 54.1 | 95 | 138 | –
COc1ncc(-c2ccc3ncc(Cl)c(=O)n3c2)cc1NS(=O)(=O)c1ccc(F)cc1F | 11.6 | 93 | 89.2 | clearance [4]: 1.4 mL/min/kg; IC50 [5]: 3.4 nM; Vd [6]: 0.472 L/kg; Tmax [7]: 2.67 h; IC50 (PI3K p110 beta/p85 alpha): 34 nM; AUC(0-t) [8]: 11900 ng·h/mL; Cmax [9]: 5450 ng/mL; bioavailability [10]: 108%; IC50 [17]: 16 nM; Activity (Mus musculus): Non-Toxic; fraction unbound [11]: 0.005; half-life [12]: 3 h; TGI (PC-3M): Dose-dependent effect; IC50 [18]: 1 nM; AUC(0-t) [13]: 38600 ng·h/mL; fraction unbound [14]: < 0.01; IC50 [15]: 4.7 nM; fraction unbound [16]: < 0.01
COc1ncc(-c2ccc3nccc(=O)n3c2)cc1NS(=O)(=O)c1cc(F)cc(F)c1 | 78.2 | 98 | 77.2 | –
Cc1ncc(-c2ccc3nccc(=O)n3c2)cc1NS(=O)(=O)c1ccc(F)cc1F | – | 81 | – | –
COc1ncc(-c2cnc3nccc(-c4cnn(C)c4)c3c2)cc1NS(=O)(=O)c1ccc(F)cc1F | – | 47 | – | –
